Laboratory results reported in ChEMBL document CHEMBL2417474, “Synthesis, antiproliferative and anti-inflammatory activities of some novel 6-aryl-2-(p-(methanesulfonyl)phenyl)-4,5-dihydropyridazi-3(2H)-ones” (Eur J Med Chem, 2013).

Columns and labels:
Type in all cases: functional
CAKI-1 = experiment: Growth inhibition of human CAKI-1 cells assessed as cell growth at 10 uM after 48 hrs by sulforhodamine B assay; settings: CAKI-1, 48 h, read-out: Activity
SF-295 = experiment: Growth inhibition of human SF295 cells assessed as cell growth at 10 uM after 48 hrs by sulforhodamine B assay; settings: SF-295, 48 h, read-out: Activity
U-251 = experiment: Growth inhibition of human U251 cells after 48 hrs by sulforhodamine B assay; settings: U-251, 48 h; for CC50: read-out: LC50 (the source's name)
Method in brief: (§1)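 NCI 60-line panel. Cells were grown in medium with 5% fetal calf serum and 2 mM L-glutamine and preincubated 24 h in plates. Compound in DMSO was added at 10^-4 to 10^-8 M (five 10-fold levels), with continuous exposure for 48 h. Growth was read by SRB protein staining. GI50 is the concentration giving 50% reduction in net protein increase versus control cells.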

MDA-MB-435 = experiment: Growth inhibition of human MDA-MB-435 cells assessed as cell growth at 10 uM after 48 hrs by sulforhodamine B assay; settings: MDA-MB-435, 48 h, read-out: Activity
HL-60(TB) [1] = experiment: Growth inhibition of human HL-60(TB) cells after 48 hrs by sulforhodamine B assay; settings: HL-60, 48 h; for CC50: read-out: LC50 (the source's name)
Method in brief: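 Part of the NCI 60-cell-line panel. Cells were grown in 1640 medium with 5% fetal calf serum and 2 mM L-glutamine, then preincubated 24 h before compound was added. Compounds in DMSO were tested at five concentrations (100, 10, 1, 0.1, 0.01 µM) with 48 h continuous exposure. Read-out was SRB protein staining; GI50 is the concentration halving the net protein increase versus control.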

MOLT-4 [2] = experiment: Growth inhibition of human MOLT4 cells after 48 hrs by sulforhodamine B assay; settings: MOLT-4, 48 h
Method in brief: (§2)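 NCI 60-cell-line panel. Cells were grown in medium with 5% fetal calf serum and 2 mM L-glutamine, then preincubated 24 h in plates. Compounds were added from DMSO at five 10-fold concentrations from 100 to 0.01 µM and left on cells continuously for 48 h. Cell growth was read by sulforhodamine B protein stain. GI50 is the concentration that halves net protein increase relative to control cells.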

DU-145 = experiment: Growth inhibition of human DU145 cells assessed as cell growth at 10 uM after 48 hrs by sulforhodamine B assay; settings: DU-145, 48 h, read-out: Activity
[3] = Growth inhibition of human Hs 578T cells assessed as cell growth at 10 uM after 48 hrs by sulforhodamine B assay; settings: read-out: Activity
HOP-92 = experiment: Growth inhibition of human HOP92 cells after 48 hrs by sulforhodamine B assay; settings: HOP-92, 48 h; for CC50: read-out: LC50 (the source's name)
Method in brief: (§3)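 NCI 60-cell-line panel grown in RPMI-type medium with 5% fetal calf serum and 2 mM L-glutamine. Cells preincubated 24 h, then exposed continuously for 48 h to compound in DMSO at 10^-4 to 10^-8 M (five 10-fold levels). Growth read by SRB protein stain. GI50 is the concentration giving a 50% reduction in net protein increase relative to control cells.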

CCRF-CEM = experiment: Growth inhibition of human CCRF-CEM cells assessed as cell growth at 10 uM after 48 hrs by sulforhodamine B assay; settings: read-out: Activity
M14 = experiment: Growth inhibition of human M14 cells after 48 hrs by sulforhodamine B assay; settings: M14, 48 h; for CC50: read-out: LC50 (the source's name); method in brief: as §3
Malme-3M = experiment: Growth inhibition of human MALME-3M cells assessed as cell growth at 10 uM after 48 hrs by sulforhodamine B assay; settings: read-out: Activity
MOLT-4 [4] = experiment: Growth inhibition of human MOLT4 cells assessed as cell growth at 10 uM after 48 hrs by sulforhodamine B assay; settings: MOLT-4, 48 h, read-out: Activity
786-0 = experiment: Growth inhibition of human 786-0 cells assessed as cell growth at 10 uM after 48 hrs by sulforhodamine B assay; settings: 786-0, 48 h, read-out: Activity
HL-60(TB) [5] = experiment: Growth inhibition of human HL-60(TB) cells assessed as cell growth at 10 uM after 48 hrs by sulforhodamine B assay; settings: HL-60, 48 h, read-out: Activity
T47D = experiment: Growth inhibition of human T47D cells after 48 hrs by sulforhodamine B assay; method in brief: as §1
NCI-H23 = experiment: Growth inhibition of human NCI-H23 cells after 48 hrs by sulforhodamine B assay; settings: NCI-H23, 48 h; for CC50: read-out: LC50 (the source's name); method in brief: as §2
SR = experiment: Growth inhibition of human SR cells after 48 hrs by sulforhodamine B assay; method in brief: as §2
UACC-62 = experiment: Growth inhibition of human UACC62 cells assessed as cell growth at 10 uM after 48 hrs by sulforhodamine B assay; settings: UACC-62, 48 h, read-out: Activity
Method in brief: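 Single-dose NCI screen. Tumor lines were cultured in medium with 5% fetal calf serum and 2 mM L-glutamine, preincubated 24 h, then given compound in DMSO. After 48 h continuous exposure, cell growth was estimated by sulforhodamine B protein assay.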

SNB-19 = experiment: Growth inhibition of human SNB19 cells assessed as cell growth at 10 uM after 48 hrs by sulforhodamine B assay; settings: SNB-19, 48 h, read-out: Activity
NCI-H522 = experiment: Growth inhibition of human NCI-H522 cells after 48 hrs by sulforhodamine B assay; settings: NCI-H522, 48 h; method in brief: as §2
NCI-H226 = experiment: Growth inhibition of human NCI-H226 cells after 48 hrs by sulforhodamine B assay; settings: NCI-H226, 48 h; for CC50: read-out: LC50 (the source's name); method in brief: as §2
SK-MEL-28 = experiment: Growth inhibition of human SK-MEL-28 cells assessed as cell growth at 10 uM after 48 hrs by sulforhodamine B assay; settings: SK-MEL-28, 48 h, read-out: Activity
BT-549 = experiment: Growth inhibition of human BT549 cells after 48 hrs by sulforhodamine B assay; settings: BT-549, 48 h; for CC50: read-out: LC50 (the source's name); method in brief: as §3
SK-MEL-5 = experiment: Growth inhibition of human SK-MEL-5 cells after 48 hrs by sulforhodamine B assay; settings: SK-MEL-5, 48 h; method in brief: as §2
[6] = Growth inhibition of human EKVX cells assessed as cell growth at 10 uM after 48 hrs by sulforhodamine B assay; settings: read-out: Activity
OVCAR-3 = experiment: Growth inhibition of human OVCAR3 cells assessed as cell growth at 10 uM after 48 hrs by sulforhodamine B assay; settings: OVCAR-3, 48 h, read-out: Activity
KM12 = experiment: Growth inhibition of human KM12 cells after 48 hrs by sulforhodamine B assay; settings: KM12, 48 h; method in brief: as §3

## Cc1cc(O)ccc1C1=NN(c2ccc(S(C)(=O)=O)cc2)C(=O)CC1
CAKI-1
  growth at 10 µM: 25.4%
SF-295
  growth at 10 µM: 32.1%
U-251
  GI50: 4.3 µM
  TGI: > 100 µM
  CC50: > 100 µM
MDA-MB-435
  growth at 10 µM: -8.25%
HL-60(TB) [1]
  GI50: 3.52 µM
  TGI: 48.4 µM
  CC50: > 100 µM
MOLT-4 [2]
  GI50: 14.3 µM
  LC50: > 100 µM
  TGI: > 100 µM
DU-145
  growth at 10 µM: 92.2%
[3]
  growth at 10 µM: 87%
HOP-92
  GI50: 6.49 µM
  TGI: > 100 µM
  CC50: > 100 µM
CCRF-CEM
  growth at 10 µM: 69.7%
M14
  GI50: 3.85 µM
  TGI: > 100 µM
  CC50: > 100 µM
Malme-3M
  growth at 10 µM: 52.7%
MOLT-4 [4]
  growth at 10 µM: 52.7%
786-0
  growth at 10 µM: 84.1%
HL-60(TB) [5]
  growth at 10 µM: 52.6%
T47D
  GI50: 20.2 µM
  LC50: > 100 µM
  TGI: > 100 µM
NCI-H23
  GI50: 38.5 µM
  TGI: > 100 µM
  CC50: > 100 µM
SR
  GI50: 3.39 µM
  LC50: > 100 µM
  TGI: > 100 µM
UACC-62
  growth at 10 µM: 52.9%
SNB-19
  growth at 10 µM: 78.2%
NCI-H522
  GI50: 2.53 µM
  LC50 (concentration killing 50% of starting cells): > 100 µM
  TGI: 8.6 µM
NCI-H226
  GI50: > 100 µM
  TGI: > 100 µM
  CC50: > 100 µM
SK-MEL-28
  growth at 10 µM: 81.2%
BT-549
  GI50: 4.97 µM
  TGI: > 100 µM
  CC50: > 100 µM
SK-MEL-5
  GI50: 5.49 µM
  LC50: > 100 µM
  TGI: > 100 µM
[6]
  growth at 10 µM: 72.2%
OVCAR-3
  growth at 10 µM: 65.1%
KM12
  GI50: 4.22 µM
  LC50: > 100 µM
  TGI: > 100 µM

## Cc1ccc(C2=NN(c3ccc(S(C)(=O)=O)cc3)C(=O)CC2)cc1
U-251
  GI50: 0.45 µM
  TGI: > 100 µM
  CC50: > 100 µM
MDA-MB-435
  growth at 10 µM: -61.2%
HL-60(TB) [1]
  GI50: 0.4 µM
  TGI: 2.58 µM
  CC50: > 100 µM
MOLT-4 [2]
  GI50: 0.86 µM
  LC50: > 100 µM
  TGI: > 100 µM
DU-145
  growth at 10 µM: 6.77%
[3]
  growth at 10 µM: -1.17%
HOP-92
  GI50: 0.42 µM
  TGI: 8.3 µM
  CC50: > 100 µM
CCRF-CEM
  growth at 10 µM: 14.9%
M14
  GI50: 0.38 µM
  TGI: > 100 µM
  CC50: > 100 µM
Malme-3M
  growth at 10 µM: 45.5%
MOLT-4 [4]
  growth at 10 µM: 20.1%
786-0
  growth at 10 µM: 38.3%
HL-60(TB) [5]
  growth at 10 µM: -12%
T47D
  GI50: 2.08 µM
  LC50: > 100 µM
  TGI: > 100 µM
NCI-H23
  GI50: 2.5 µM
  TGI: > 100 µM
  CC50: > 100 µM
SR
  GI50: 0.29 µM
  LC50: > 100 µM
  TGI: > 100 µM
UACC-62
  growth at 10 µM: 42.9%
SNB-19
  growth at 10 µM: 55%
NCI-H522
  GI50: 0.22 µM
  LC50 (concentration killing 50% of starting cells): > 100 µM
  TGI: 1 µM
NCI-H226
  GI50: 0.43 µM
  TGI: > 100 µM
  CC50: > 100 µM
SK-MEL-28
  growth at 10 µM: 51.4%
BT-549
  GI50: 0.6 µM
  TGI: > 100 µM
  CC50: > 100 µM
SK-MEL-5
  GI50: 0.41 µM
  LC50: > 100 µM
  TGI: > 100 µM
OVCAR-3
  growth at 10 µM: -14.7%
KM12
  GI50: 0.44 µM
  LC50: > 100 µM
  TGI: > 100 µM
